We go through nine compounds from paper PMC7114206 (Antiviral Research, 2008).

Converted amounts (≈) assume the structure as drawn. “And” between values parts separate entries of the source, which are not always exact repeats. Equal entries are not always repeated. Where two headings read alike, the source gives them in different places.

Data set [1] concerns porcine epidemic diarrhea virus. The data set is described as follows: Antiviral activity against PEDV, CPE reduction by SRB method in Vero cells. The class given is cell-based, porcine epidemic diarrhea virus (PEDV CV 777).
Data set [2] in a line: Cytotoxicity SRB assay in Vero cells. The class given is cell-based, african green monkey. The settings on record: african green monkey, CC50, concentration required to reduce cell growth by 50%, 48 h. The method, boiled down: (§1)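 Vero cells seeded at 2 × 10^4/well and grown 1 day, then given medium with serially diluted test compound for 48 h. After PBS wash, cells fixed with cold 70% acetone (30 min, −20 °C), dried and stained 30 min with 0.4% SRB in 1% acetic acid. Dye solubilised in 10 mM Tris and read at A540 (ref 620 nm). CC50 read graphically from % of control curves.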

In a further data set the test system is Vero cells. Kind of data set: Cytotoxicity SRB assay in Vero cells. The class given is cell-based, african green monkey. The method, boiled down: as §1
(The SRB assay estimates cell density from bound dye.)

The test system of data set [3] is membrane (M) gene of PEDV. Kind of data set: RT-PCR analysis of PEDV replication. The class given is cell-based, porcine epidemic diarrhea virus. The settings on record: 10 μg/mL; RNA extracted 24 and 48 h after infection.
For the next data set, the system named is PRCV. Kind of data set: Antiviral activity against PRCV in ST cells. Format: cell-based, porcine respiratory coronavirus. The method, boiled down: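 PRCV (ATCC VR-2384) grown on ST pig testis cells kept in MEM with 10% FBS and 0.01% antibiotic-antimycotic. Read-out is SRB-based reduction of virus-induced CPE. IC50 is the concentration giving 50% inhibition of CPE, in μg/mL. TI = CC50/IC50. Values are means of three independent experiments run in triplicate ± S.D.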

The test system of another data set is TGEV. The data set is described as follows: Antiviral activity against TGEV in ST cells. The class given is cell-based, transmissible gastroenteritis virus.
The next data set relates to PEDV. The data set is described as follows: Time-of-addition effect on PEDV replication in Vero cells. The class given is cell-based, porcine epidemic diarrhea virus. The procedure, abridged:
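Vero cells seeded at 2 × 10^4/well and grown 1 day, then PBS-washed. […] After 2 days, SRB CPE-reduction read-out expressed as inhibition rate; mean ± S.D. of three independent experiments.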

Another data set relates to ST cells. Kind of data set: Cytotoxicity SRB assay in ST cells. The class given is cell-based, pig. The conditions noted are these: for Cytotoxicity: highest concentrations tested. The procedure, abridged:
(§2)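 ST pig testis cells kept in MEM with 10% FBS and 0.01% antibiotic-antimycotic. SRB staining gives cell growth. CC50 is the concentration reducing cell growth by 50%, in μg/mL. Values are means of three independent experiments run in triplicate ± S.D.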

Data set [4] is described as follows: Cytotoxicity SRB assay in ST cells. Format: cell-based, pig. The conditions noted are these: pig. The method, boiled down: as §2
The mark [5] stands for this setting: interferon-α in units, listed as interferon-α.

As for `O=c1cc(-c2ccc(O)cc2)oc2cc(O)cc(O)c12` [Apigenin], the “IC50, concentration required to inhibit virus-induced CPE by 50%” value (from here on “IC50 … to inhibit virus-induced CPE by 50%”) in data set [1] (SRB, 2 days) is 0.1 ± 0.1 µg/mL (≈ 0.37 µM); in [1] (SRB, 2 days, listed as apigenin), “less than 12 μg/mL”. For the same compound, the CC50 (in general, the concentration at which the toxic effect on the cells reaches its halfway point) at 48 h in data set [2] was above 50 µg/mL.
For the compound `O.Oc1cc(O)c2c(c1)O[C@H](c1ccc(O)c(O)c1)[C@@H](O)C2` [Catechin], in data set [1], the “TI, therapeutic index = CC50/IC50” value is on record as above 9.0. Besides, the “IC50 … to inhibit virus-induced CPE by 50%” value in data set [1] (SRB, 2 days) is 11.1 ± 7.1 µg/mL; in data set [1] (SRB, 2 days, listed as catechin) it was “less than 12 μg/mL”. Moreover, the “CC50, concentration required to reduce cell growth by 50%” value (“CC50 … to reduce cell growth by 50%” for short) in the data set with Vero cells (48 h) was above 100 µg/mL.
For `O=c1ccc2ccccc2o1` [Coumarin], the “TI, therapeutic index = CC50/IC50” value in [1] was 4.8.
Regarding `O=c1cc(-c2ccc(O)c(O)c2)oc2cc(O)cc(O)c12` [Luteolin], the “IC50 … to inhibit virus-induced CPE by 50%” value was 0.2 ± 0.2 µg/mL (≈ 0.699 µM) in data set [1] (SRB, 2 days) and “less than 12 μg/mL” in [1] (SRB, 2 days, listed as luteolin). Also, in data set [2], the half-maximal cytotoxic concentration (CC50) at 48 h was 6.7 µg/mL (≈ 23.4 µM).
Take `C[C@@H]1O[C@@H](Oc2cc(O)c3c(=O)c(O)c(-c4ccc(O)c(O)c4)oc3c2)[C@H](O)[C@H](O)[C@H]1O` [Q7R, quercetin 7-rhamnoside]: the “TI, therapeutic index = CC50/IC50” value is 7142 and > 7142.86 in [1]; above 7142.86 in data set [1] (listed as Quercetin 7-rhanmoside); above 1.67 with PRCV (PRCV in ST cells); above 1.58 in the data set on TGEV (TGEV in ST cells). Further, the “IC50 … to inhibit virus-induced CPE by 50%” value in [1] (SRB, 2 days) amounted to 0.014 ± 0.005 µg/mL (≈ 0.0312 µM). The “Intensity of the RT-PCR product band of PEDV” value in data set [3] is “decreased the intensity of the product band of PEDV at 24 and 48 h after infection”. The IC50 – broadly, the point on the concentration scale where inhibition reaches its midpoint – came to 59.76 ± 5.70 µg/mL (≈ 133 µM) in the data set on PRCV (PRCV in ST cells) and 63.31 ± 1.07 µg/mL (≈ 141 µM) in the data set on TGEV (TGEV in ST cells). Further, the “CC50 … to reduce cell growth by 50%” value in the data set with Vero cells (48 h) is above 100 µg/mL. Also, in the data set on PEDV (10 μg/mL added at 0, 1, 2 and 4 h after virus inoculation, SRB after 2 days), the “Inhibition rate (time of addition)” value is “higher than 85%”. In the data set on ST cells, this compound gave a cytotoxic concentration (CC50) above 100 µg/mL. The Cytotoxicity entry in the data set on ST cells was “did not exhibit any cytotoxicity at the highest concentrations tested”.
Take `O=c1c(O)c(-c2ccc(O)c(O)c2)oc2cc(O)cc(O)c12` [Quercetin]: the “TI, therapeutic index = CC50/IC50” value in data set [1] was 214.8. The compound further yielded a CC50 at 48 h in data set [2] of 365 µg/mL (≈ 1210 µM).
`NC(=O)c1ncn([C@@H]2O[C@H](CO)[C@@H](O)[C@H]2O)n1` [Ribavirin]: the figures for the “TI, therapeutic index = CC50/IC50” value (in data set [1]; in the data set on PRCV (PRCV in ST cells)) were 103.2 and above 1.62, respectively. Besides, the “Intensity of the RT-PCR product band of PEDV” value in data set [3] was “did not decrease the intensity of the product band of PEDV at 48 h after infection”. The IC50 in the data set with PRCV (Alphacoronavirus 1) turned out to be 61.6 ± 1.91 µg/mL (≈ 252 µM); with TGEV (Alphacoronavirus 1), 55.1 ± 0.8 µg/mL (≈ 226 µM). Further, the CC50 at 48 h in [2] was 423 µg/mL (≈ 1730 µM); in [4], above 100 µg/mL. Moreover, the inhibition – broadly, the change of the read-out against control, counted positive when it falls – at 10 µg/mL with PEDV (Porcine epidemic diarrhea virus, Vero, read-out: Inhibition rate (time of addition)) was below 50%. In addition, the Cytotoxicity entry with ST cells is “did not exhibit any cytotoxicity at the highest concentrations tested”.
As for Interferon-α, the “TI, therapeutic index = CC50/IC50” value in data set [1] and in data set [1] (listed as interferon-α) was above 192.3 in each case. Further, the “IC50 … to inhibit virus-induced CPE by 50%” value in data set [1] (interferon-α in units) is on record as 0.52 ± 0.5 unit; in data set [1] (setting [5]) it was 0.52 unit. The “CC50 … to reduce cell growth by 50%” value in the data set on Vero cells (interferon-α in units) and with Vero cells (setting [5]) was above 100 unit in each case.
With Tannic acid, the “TI, therapeutic index = CC50/IC50” value in data set [1] was 9.2.
